Data on eight compounds can be found in ChEMBL document CHEMBL1123959, “Orally active hydroxamic acid inhibitors of leukotriene biosynthesis” (J Med Chem, 1988).

The test system of experiment [1] is Rattus norvegicus. Briefly: Plasma concentration after 6 hr of peroral administration at 100 mg/kg was determined in rats. It counts as functional, organism-based. Further details: dose 100 mg/kg. The method, boiled down: (§1)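 Rats received 100 mg/kg orally by gavage. Blood was drawn from a lateral tail vein at the set times, and plasma was separated by centrifugation. Proteins were precipitated with methanol, and compound was quantified by HPLC with UV detection at its absorbance maximum. Values are the average of two determinations ± range.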

In experiment [2] the test system is Rattus norvegicus. Description: Plasma concentration after 1 hr of peroral administration at 100 mg/kg was determined in rats. It counts as functional, organism-based. Set-up: dose 100 mg/kg. The method, boiled down: as §1
For experiment [3], the system named is Rattus norvegicus. Description: Plasma concentration after 3h of peroral administration at 100 mg/kg was determined in rats. It counts as functional, organism-based. Set-up: dose 100 mg/kg. Summed up:
as §1

The species entered for experiment [4] is Rattus norvegicus. Description: Effective dosage to inhibit leukotriene biosynthesis in rat peritoneal anaphylaxis model. It counts as functional. Summed up: (§2)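 Rats were primed ip with rabbit antibody to bovine serum albumin and challenged ip with BSA 3 h later. Inhibitors were given orally by gavage 1 h before challenge. Rats were killed 15 min after challenge, and peritoneal fluid leukotrienes were measured by radioimmunoassay. ED50 is given with 95% confidence limits. Percent inhibition at a fixed dose is the mean ± SEM (n = 8).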

The target of experiment [5] is T1, Polyunsaturated fatty acid 5-lipoxygenase (Rattus norvegicus, UniProt P12527).
T1 sequence (P12527 whole entry): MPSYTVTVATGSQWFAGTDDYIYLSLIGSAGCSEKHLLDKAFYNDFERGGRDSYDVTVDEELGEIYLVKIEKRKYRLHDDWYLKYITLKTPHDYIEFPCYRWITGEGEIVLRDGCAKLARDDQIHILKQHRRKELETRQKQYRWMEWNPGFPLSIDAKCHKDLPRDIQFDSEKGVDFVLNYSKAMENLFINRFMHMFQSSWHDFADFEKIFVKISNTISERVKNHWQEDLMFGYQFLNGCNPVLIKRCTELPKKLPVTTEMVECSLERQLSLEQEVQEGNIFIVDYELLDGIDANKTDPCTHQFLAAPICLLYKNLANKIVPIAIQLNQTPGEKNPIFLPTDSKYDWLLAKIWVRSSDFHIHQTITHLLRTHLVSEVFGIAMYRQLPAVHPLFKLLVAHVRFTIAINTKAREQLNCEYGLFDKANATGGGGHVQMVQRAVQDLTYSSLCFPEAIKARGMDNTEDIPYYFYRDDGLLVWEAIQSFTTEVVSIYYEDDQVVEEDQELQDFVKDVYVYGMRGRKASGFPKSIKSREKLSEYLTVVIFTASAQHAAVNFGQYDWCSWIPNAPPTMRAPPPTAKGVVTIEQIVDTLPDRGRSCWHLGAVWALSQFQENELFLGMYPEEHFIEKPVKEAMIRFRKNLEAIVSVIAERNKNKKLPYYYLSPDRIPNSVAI
Briefly: In vitro inhibition of 5-lipoxygenase in RBL-1 cells. It counts as cell-based. Summed up:
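The enzyme was 5-lipoxygenase in the 2000g supernatant of RBL-1 cell homogenate. IC50 is reported with 95% confidence limits.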

Experiment [6] has as its system Rattus norvegicus. Briefly: Percentage inhibition of leukotriene biosynthesis in rat peritoneal anaphylaxis model at 100 mg/kg. It counts as functional. The method, boiled down: as §2

For orientation: ED50 means the dose at which the effect has come halfway, by size or by number of responders. A word on the IC50: it is the concentration that inhibits the measured activity by half. Lower therefore signals greater potency in that assay. Turning to `CC(=O)N(O)C(C)c1ccc(CC(C)C)cc1` (stereo not drawn), the values for the Plasma concentration with Rattus norvegicus [1], with Rattus norvegicus [2] and in the experiment on Rattus norvegicus [3] were 5 µM, 21 µM and 10 µM, respectively. Besides, in the experiment listed under Rattus norvegicus [4], the ED50 worked out at 24 mg/kg. Moreover, in experiment [5], it took 420 nM to reach half-maximal inhibition (IC50).
For `CC(C(=O)N(C)O)c1ccc2ccccc2c1` (stereo not drawn), the Plasma concentration in the experiment with Rattus norvegicus [1] was 1.4 µM; in the experiment on Rattus norvegicus [2], 37 µM; in the experiment with Rattus norvegicus [3] it was 13 µM. Also, the midpoint of inhibition in experiment [5], the IC50, lay at 590 nM.
Regarding `CCCCOc1ccc(C(C)N(O)C(C)=O)cc1` (stereo not drawn), the Plasma concentration is 13 µM in the experiment with Rattus norvegicus [1], 92 µM in the experiment with Rattus norvegicus [2] and 71 µM with Rattus norvegicus [3]. In the experiment listed under Rattus norvegicus [4], this compound showed an ED50 of 17 mg/kg. Further, 790 nM corresponded to half-maximal inhibition in experiment [5] (IC50).
Regarding `CC(=O)N(O)C(C)c1ccc(OCc2ccccc2)cc1` (stereo not drawn), the Plasma concentration in the experiment with Rattus norvegicus [1] was determined as 95 µM; in the experiment with Rattus norvegicus [2], 110 µM; in the experiment with Rattus norvegicus [3], 140 µM. In addition, the median effective dose (ED50) in the experiment filed under Rattus norvegicus [4] was 8 mg/kg. For the same compound, the IC50 in experiment [5] amounted to 370 nM.
For `CC(=O)N(O)C(C)c1ccc2ccccc2c1` (stereo not drawn) the same measures were 33 µM, 91 µM, 26 µM, 19 mg/kg and 540 nM.
As usually defined, the inhibition in vivo is the change of the read-out against control, counted positive when it falls. The low end stands for little suppression, the high end for strong suppression. `CC(C)Cc1ccc(C(C)C(=O)N(C)O)cc1` (stereo not drawn): the Plasma concentration with Rattus norvegicus [1], with Rattus norvegicus [2] and in the experiment on Rattus norvegicus [3] was under 9 µM in each case. Moreover, the inhibition in vivo at 100 mg/kg in the experiment with Rattus norvegicus [6] came to 65%. Moreover, inhibition in experiment [5] was half-maximal at 290 nM (IC50).
For the compound `CCCCOc1ccc(C(C)C(=O)N(C)O)cc1` (stereo not drawn), the figures for the Plasma concentration with Rattus norvegicus [1], with Rattus norvegicus [2] and with Rattus norvegicus [3] were 3.2 µM, 58 µM and 7.3 µM, respectively. The compound also registered an inhibition in vivo at 100 mg/kg in the experiment on Rattus norvegicus [6] of 62%. For the same compound, the IC50 in experiment [5] was 780 nM.
With `CC(C(=O)N(C)O)c1ccc(OCc2ccccc2)cc1` (stereo not drawn), the values for the Plasma concentration with Rattus norvegicus [1], in the experiment on Rattus norvegicus [2] and in the experiment on Rattus norvegicus [3] were 3.8 µM, 8 µM and 5.8 µM, respectively. In addition, the ED50 in the experiment filed under Rattus norvegicus [4] was 40 mg/kg.
